Measured values: ChEMBL document CHEMBL3763021 (Eur J Med Chem, 2016)
One block for each molecule: values may come before it.

Tests used:
LS174T [1] = test: Antitumor activity against human LS174T cells xenografted in BALB/C mouse assessed as tumor volume inhibition at 37.5 mg/kg, qd administered for 10 days measured twice per week; format: functional; settings: 240 h, read-out: TGI
Procedure, shortened: (§1)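 Male BALB/c nude mice, 18–20 g, kept under SPF conditions. LS-174T cells at 2.5×10^7 cells/mL were injected s.c. into the right flank, and tumors were grown to about 100 mm3. Mice were randomized, n=6 treated and n=9 vehicle. Oral dosing ran qd or bid for 10 days; vehicle controls got the same volume of solvent. Tumor volume = length×width²/2, measured twice weekly. IR = (control − treated)/control for tumor weight or volume at day 10.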

LS174T [2] = test: Antitumor activity against human LS174T cells xenografted in BALB/C mouse assessed as tumor volume inhibition at 75 mg/kg, qd administered for 10 days measured twice per week; format: functional; settings: 240 h, read-out: TGI; procedure, shortened: as §1
LS174T [3] = test: Antitumor activity against human LS174T cells xenografted in BALB/C mouse assessed as tumor weight inhibition at 75 mg/kg, qd administered for 10 days measured twice per week; format: functional; settings: 240 h, read-out: TGI; procedure, shortened: as §1
LS174T [4] = test: Antitumor activity against human LS174T cells xenografted in BALB/C mouse assessed as tumor weight inhibition at 150 mg/kg, qd administered for 10 days measured twice per week; format: functional; settings: 240 h, read-out: TGI; procedure, shortened: as §1
[5] = Cmax in Sprague-Dawley rat at 5 mg/kg, po by LC/MS/MS analysis; format: ADME, organism-based; set-up: dose 5 mg/kg, route oral; settings: in vivo
Procedure, shortened: (§2)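 Male SD rats, 180–240 g, 3 per compound; single dose of 1 mg/kg iv or 5 mg/kg po, dosing volume 5 mL/kg. Blood was sampled from 2 min to 24 h and centrifuged at 4 °C. Plasma underwent protein precipitation, then LC/MS/MS in SRM mode with an internal standard. Parameters were derived by noncompartmental analysis.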

[6] = Mean resident time (0 to t) in Sprague-Dawley rat at 1 mg/kg, iv by LC/MS/MS analysis; format: ADME, organism-based; settings: in vivo; procedure, shortened: as §2
[7] = Mean resident time (0 to t) in Sprague-Dawley rat at 5 mg/kg, po by LC/MS/MS analysis; format: ADME, organism-based; settings: in vivo; procedure, shortened: as §2
[8] = Oral bioavailability in Sprague-Dawley rat at 5 mg/kg; format: ADME, organism-based; settings: in vivo; procedure, shortened: as §2
[9] = AUC (0 to t) in Sprague-Dawley rat at 5 mg/kg, po by LC/MS/MS analysis; format: ADME, organism-based; settings: in vivo; procedure, shortened: as §2
[10] = Clearance in Sprague-Dawley rat at 1 mg/kg, iv by LC/MS/MS analysis; format: ADME, organism-based; settings: in vivo; procedure, shortened: as §2
[11] = Antiproliferative activity against human PC3 cells after 72 hrs by CellTiter-Glo luminescent cell viability assay; format: functional, cell-based; settings: PC-3, 72 h
Procedure, shortened: (§3)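 Cells were grown in DMEM with 10% FBS, seeded at a density suited to each line, and left 24 h at 37 °C. Compounds were prepared in DMSO, diluted in medium over a concentration series starting at 100 µM, and applied for 72 h. CellTiter-Glo reagent was added for 30 min at room temperature before reading luminescence. IC50 came from four-parameter curve fitting.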

Mus musculus [12] = test: Toxicity in BALB/C mouse xenografted with human LS174T cells assessed as loss of body weight at 75 mg/kg, bid administered for 10 days measured twice per week; format: organism-based; settings: in vivo, 240 h
Procedure, shortened: (§4)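 Male BALB/C nude mice (18–20 g) kept under SPF conditions. LS-174T cells at 2.5×10^7 cells/mL injected subcutaneously into the right flank. Once tumors reached about 100 mm3, mice were randomized to groups of 6 (vehicle group n = 9) and dosed orally once or twice daily for 10 days. Controls received solvent. Body weight and tumor volume were measured twice weekly and deaths recorded.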

[13] = AUC (0 to t) in Sprague-Dawley rat at 1 mg/kg, iv by LC/MS/MS analysis; format: ADME, organism-based; settings: in vivo
Procedure, shortened: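 Male SD rats, 3 per compound, 180–240 g, single iv dose at 1 mg/kg, dosing volume 5 mL/kg. Blood sampled at 2, 5, 15, 30 min and 1, 2, 4, 6, 8, 10, 24 h, then centrifuged at 4 °C. Plasma protein-precipitated and analysed by LC/MS/MS in SRM mode with internal standard. AUC(0-t) obtained by noncompartmental analysis.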

Mus musculus [14] = test: Toxicity in BALB/C mouse xenografted with human LS174T cells assessed as mortality at 75 mg/kg, bid administered for 10 days; format: organism-based; settings: in vivo, 240 h; procedure, shortened: as §4
[15] = Half life in Sprague-Dawley rat at 5 mg/kg, po by LC/MS/MS analysis; format: ADME, organism-based; settings: in vivo; procedure, shortened: as §2
[16] = Half life in Sprague-Dawley rat at 1 mg/kg, iv by LC/MS/MS analysis; format: ADME, organism-based; settings: in vivo; procedure, shortened: as §2
Mus musculus [17] = test: Toxicity in BALB/C mouse xenografted with human LS174T cells assessed as mortality at 37.5 to 150 mg/kg, qd administered for 10 days; format: organism-based; settings: in vivo, 240 h; procedure, shortened: as §4
LS174T [18] = test: Antitumor activity against human LS174T cells xenografted in BALB/C mouse assessed as tumor volume inhibition at 75 mg/kg, bid administered for 10 days measured twice per week; settings: 240 h, read-out: TGI
Mus musculus [19] = test: Toxicity in BALB/C mouse xenografted with human LS174T cells assessed as loss of body weight at 37.5 to 150 mg/kg, qd administered for 10 days measured twice per week; format: organism-based; settings: in vivo, 240 h; procedure, shortened: as §4
[20] = Inhibition of Sonic-induced hedgehog signalling in mouse NIH3T3 cells after 48 hrs by Gli-luciferase reporter assay; format: cell-based; settings: NIH3T3, 48 h
Procedure, shortened: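 NIH3T3 cells stably carrying a Gli-luciferase reporter were kept in DMEM with 10% FBS and 1 µg/mL puromycin, then seeded at 2×10^4 cells/well overnight at 37 °C. Compounds at 0.05–300 nM (8 concentrations) were added in medium with 0.5% FBS and 0.7 µg/mL Sonic Hh agonist, n=4 wells, for 48 h. Readout was the Firefly/Renilla luciferase ratio in lysates.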

LS174T [21] = test: Antitumor activity against human LS174T cells xenografted in BALB/C mouse assessed as tumor weight inhibition at 75 mg/kg, bid administered for 10 days measured twice per week; format: functional; settings: 240 h, read-out: TGI; procedure, shortened: as §1
[22] = Clearance in Sprague-Dawley rat at 5 mg/kg, po by LC/MS/MS analysis; format: ADME, organism-based; settings: in vivo; procedure, shortened: as §2
[23] = Apparent volume of distribution in Sprague-Dawley rat at 1 mg/kg, iv by LC/MS/MS analysis; settings: in vivo
LS174T [24] = test: Antitumor activity against human LS174T cells xenografted in BALB/C mouse assessed as tumor volume inhibition at 150 mg/kg, qd administered for 10 days measured twice per week; format: functional; settings: 240 h, read-out: TGI; procedure, shortened: as §1
LS174T [25] = test: Antitumor activity against human LS174T cells xenografted in BALB/C mouse assessed as tumor weight inhibition at 37.5 mg/kg, qd administered for 10 days measured twice per week; format: functional; settings: 240 h, read-out: TGI; procedure, shortened: as §1
[26] = Antiproliferative activity against human BxPC3 cells after 72 hrs by CellTiter-Glo luminescent cell viability assay; format: functional, cell-based; settings: BXPC-3, 72 h; procedure, shortened: as §3
LS174T [27] = test: Antiproliferative activity against human LS174T cells after 72 hrs by CellTiter-Glo luminescent cell viability assay; format: functional, cell-based; procedure, shortened: as §3
[28] = Cmax in Sprague-Dawley rat at 1 mg/kg, iv by LC/MS/MS analysis; format: ADME, organism-based; set-up: dose 1 mg/kg, route intravenous; settings: in vivo; procedure, shortened: as §2
Rattus norvegicus = test: Apparent volume of distribution in Sprague-Dawley rat at 5 mg/kg, po by LC/MS/MS analysis; settings: in vivo

SMILES: Cc1ccc(CN2CCOCC2)cc1NC(=O)c1ccc(Nc2nccc(-c3ccc(OC(F)(F)F)cc3)n2)cc1
- inhibition in vivo at 37.5 mg/kg (LS174T [1]): 33%
- inhibition in vivo at 75 mg/kg (LS174T [2]): 23.2%
- inhibition in vivo at 75 mg/kg (LS174T [3]): 9.9%
- inhibition in vivo at 150 mg/kg (LS174T [4]): 21.1%
- Cmax [5]: 635 ng/mL
- MRT last [6]: 4.22 h
- MRT last [7]: 6.98 h
- bioavailability [8]: 42%
- AUC(0-t) [9]: 6220 ng·h/mL
- clearance [10]: 6.69 mL/min/kg
- IC50 [11]: 14800 nM
- Activity (Mus musculus [12]): Non-toxic
- AUC(0-t) [13]: 2440 ng·h/mL
- Activity (Mus musculus [14]): Non-toxic
- half-life [15]: 6.68 h
- half-life [16]: 4.96 h
- Activity (Mus musculus [17]): Non-toxic
- inhibition in vivo at 75 mg/kg (LS174T [18]): 42.9%
- Activity (Mus musculus [19]): Non-toxic
- IC50 [20]: 0.89 nM
- inhibition in vivo at 75 mg/kg (LS174T [21]): 23.3%
- CL/F [22]: 12.3 mL/min/kg
- Vd [23]: 2.87 L/kg
- inhibition in vivo at 150 mg/kg (LS174T [24]): 38.9%
- inhibition in vivo at 37.5 mg/kg (LS174T [25]): 10.2%
- IC50 [26]: 35400 nM
- IC50 (LS174T [27]): 12200 nM
- Cmax [28]: 1200 ng/mL
- Vd(app) (Rattus norvegicus): 7.12872 L/kg

- IC50 [20]: 2.31 nM
SMILES: CCN(CC)Cc1ccc(C)c(NC(=O)c2ccc(Nc3nccc(-c4ccc(OC(F)(F)F)cc4)n3)cc2)c1

- Cmax [5]: 137 ng/mL
- MRT last [7]: 4.83 h
- AUC(0-t) [9]: 660 ng·h/mL
- half-life [15]: 5.56 h
- IC50 [20]: 0.69 nM
- CL/F [22]: 123 mL/min/kg
- Vd(app) (Rattus norvegicus): 59.60185 L/kg
SMILES: Cc1ccc(CN2CCOCC2)cc1NC(=O)c1ccc(Nc2nccc(-c3ccc(OC(F)(F)F)cc3)n2)cn1

- IC50 [20]: 2.56 nM
SMILES: CCN(CC)Cc1ccc(C)c(NC(=O)c2ccc(Nc3ncc(F)c(-c4ccc(OC(F)(F)F)cc4)n3)cc2)c1

- IC50 [20]: 2.84 nM
SMILES: Cc1ccc(CN2CCN(C)CC2)cc1NC(=O)c1ccc(Nc2ncc(F)c(-c3ccc(OC(F)(F)F)cc3)n2)cc1

- IC50 [20]: 3.04 nM
SMILES: Cc1ccc(CN(C)C)cc1NC(=O)c1ccc(Nc2nccc(-c3ccc(OC(F)(F)F)cc3)n2)cc1

SMILES: CS(=O)(=O)c1ccc(C(=O)Nc2ccc(Cl)c(-c3ccccn3)c2)c(Cl)c1 [VISMODEGIB]
- Cmax [5]: 3640 ng/mL
- MRT last [7]: 3.93 h
- bioavailability [8]: > 100%
- AUC(0-t) [9]: 22400 ng·h/mL
- IC50 [11]: 66800 nM
- Activity (Mus musculus [14]): Non-toxic
- half-life [15]: 2.46 h
- IC50 [20]: 7.2 nM
- inhibition in vivo at 75 mg/kg (LS174T [21]): 11.8%
- CL/F [22]: 4.68 mL/min/kg
- IC50 [26]: 48000 nM
- IC50 (LS174T [27]): 45800 nM

- IC50 [20]: 2.68 nM
SMILES: Cc1ccc(CN2CCCCC2)cc1NC(=O)c1ccc(Nc2nccc(-c3ccc(OC(F)(F)F)cc3)n2)cc1

- MRT last [6]: 1.53 h
- clearance [10]: 21.5 mL/min/kg
- AUC(0-t) [13]: 769 ng·h/mL
- half-life [16]: 3.59 h
- IC50 [20]: 0.56 nM
- Vd [23]: 6.33 L/kg
- Cmax [28]: 915 ng/mL
SMILES: O=C(Nc1cccc(CN2CCOCC2)c1)c1ccc(Nc2nccc(-c3ccc(OC(F)(F)F)cc3)n2)cc1
